From ChEMBL document CHEMBL3102784, “Salicylanilide diethyl phosphates: synthesis, antimicrobial activity and cytotoxicity” (Bioorg Med Chem, 2014)
Activity calls are given as the source filed them.

What was measured:
Mycobacterium kansasii [1] = assay: Antimycobacterial activity against Mycobacterium kansasii My 235/80 after 21 days; type: functional; conditions: My 235/80, 504 h
In short: (§1)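 Micromethod MIC in Šula's semisynthetic medium at 37 °C. Compounds added in DMSO at 1000 down to 0.032 µmol/L. Isoniazid standard in sterile water at 0.5–250 µmol/L. Inocula: H37Rv 10^3, M. avium 10^5, M. kansasii 10^4. Read at 14 and 21 d, plus 7 d for M. kansasii.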

Pseudomonas aeruginosa = assay: Antibacterial activity against Pseudomonas aeruginosa CCM 1961 at 500 micromol/L after 24 to 48 hrs by broth microdilution method; type: functional, organism-based
In short: (§2)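 Broth microdilution in Mueller–Hinton broth, compounds dissolved in DMSO, tested over a dilution series from 500 downward. MIC taken as ≥95% growth reduction (IC95) versus drug-free control. Benzylpenicillin comparator. Readings at 24 and 48 h.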

[2] = test system: Staphylococcus epidermidis; assay: Antibacterial activity against Staphylococcus epidermidis H 6966/08 after 48 hrs by broth microdilution method; type: functional; conditions: H 6966/08, 48 h; in short: as §2
Staphylococcus aureus [3] = assay: Antibacterial activity against methicillin-resistant Staphylococcus aureus H 5996/08 after 24 hrs by broth microdilution method; type: functional; conditions: H 5996/08, 24 h; in short: as §2
Lichtheimia corymbifera [4] = assay: Antifungal activity against Absidia corymbifera 272 after 48 hrs by broth microdilution method; type: functional; conditions: Lichtheimia corymbifera, 272, 48 h
In short: (§3)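 Broth microdilution in RPMI 1640 with glutamine, fluconazole as reference. For yeasts, MIC is ≥80% growth reduction (IC80) versus control. For filamentous fungi, the value is expressed as IC50. Readings at 24 and 48 h.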

Enterococcus sp. = assay: Antibacterial activity against Enterococcus sp. J 14365/08 at 500 micromol/L after 24 to 48 hrs by broth microdilution method; type: functional, organism-based; in short: as §2
Mycobacterium kansasii [5] = assay: Antimycobacterial activity against Mycobacterium kansasii 6509/96 after 7 days; type: functional; conditions: 6509/96, 168 h; in short: as §1
Aspergillus fumigatus [6] = assay: Antifungal activity against Aspergillus fumigatus 231 after 24 hrs by broth microdilution method; type: functional; conditions: Aspergillus fumigatus, 231, 24 h; in short: as §3
Pichia kudriavzevii [7] = assay: Antifungal activity against Candida krusei E28 after 24 hrs by broth microdilution method; type: functional; conditions: E28, 24 h; in short: as §3
Escherichia coli = assay: Antibacterial activity against Escherichia coli CCM 4517 at 500 micromol/L after 24 to 48 hrs by broth microdilution method; type: functional, organism-based; in short: as §2
Staphylococcus aureus [8] = assay: Antibacterial activity against Staphylococcus aureus CCM 4516/08 after 48 hrs by broth microdilution method; type: functional; conditions: CCM 4516/08, 48 h; in short: as §2
[9] = test system: Trichophyton mentagrophytes; assay: Antifungal activity against Trichophyton mentagrophytes 445 after 120 hrs by broth microdilution method; type: functional; conditions: Trichophyton mentagrophytes, 445, 120 h
In short: (§4)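 Filamentous dermatophyte tested by broth microdilution in RPMI 1640 with glutamine, fluconazole as reference. Value expressed as IC50 relative to growth control. Read at 72 and 120 h.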

Mycobacterium avium [10] = assay: Antimycobacterial activity against isoniazid, rifampicin, ethambutol and ofloxacin-resistant Mycobacterium avium My 330/88 after 21 days; type: functional; conditions: My 330/88, 504 h; in short: as §1
Trichosporon asahii [11] = assay: Antifungal activity against Trichosporon asahii 1188 after 48 hrs by broth microdilution method; type: functional; conditions: Trichosporon asahii, 1188, 48 h; in short: as §3
Mycobacterium avium [12] = assay: Antimycobacterial activity against isoniazid, rifampicin, ethambutol and ofloxacin-resistant Mycobacterium avium My 330/88 after 14 days; type: functional; conditions: My 330/88, 336 h; in short: as §1
Mycobacterium kansasii [13] = assay: Antimycobacterial activity against Mycobacterium kansasii My 235/80 after 14 days; type: functional; conditions: My 235/80, 336 h; in short: as §1
Klebsiella pneumoniae [14] = assay: Antibacterial activity against Klebsiella pneumoniae D 11750/08 at 500 micromol/L after 24 to 48 hrs by broth microdilution method; type: functional, organism-based; in short: as §2
Mycobacterium kansasii [15] = assay: Antimycobacterial activity against Mycobacterium kansasii 6509/96 after 14 days; type: functional; conditions: 6509/96, 336 h; in short: as §1
HepG2 = assay: Cytotoxicity against human HepG2 cells after 24 hrs by CellTiter assay; type: cell-based; conditions: HepG2, 24 h
In short: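 HepG2 cells (passage 27–33) in MEM with 10% FBS, L-glutamine and NEAA, seeded at 1×10^4 per well. Treated next day with compounds at 0.1–100 µM (or 0.1–25 µmol/L), triplicates, <1% DMSO, for 24 h at 37 °C, 5% CO2. MTS reagent added for 2 h, absorbance read at 490 nm. IC50 taken against untreated (100%) and 10% DMSO (0%) controls.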

Klebsiella pneumoniae [16] = assay: Antibacterial activity against ESBL-positive Klebsiella pneumoniae J 14368/08 at 500 micromol/L after 24 to 48 hrs by broth microdilution method; type: functional, organism-based; in short: as §2
Mycobacterium kansasii [17] = assay: Antimycobacterial activity against Mycobacterium kansasii 6509/96 after 21 days; type: functional; conditions: 6509/96, 504 h; in short: as §1
Candida albicans [18] = assay: Antifungal activity against Candida albicans ATCC 44859 after 24 hrs by broth microdilution method; type: functional; conditions: ATCC 44859, 24 h; in short: as §3
Aspergillus fumigatus [19] = assay: Antifungal activity against Aspergillus fumigatus 231 after 48 hrs by broth microdilution method; type: functional; conditions: Aspergillus fumigatus, 231, 48 h; in short: as §3
Candida albicans [20] = assay: Antifungal activity against Candida albicans ATCC 44859 after 48 hrs by broth microdilution method; type: functional; conditions: ATCC 44859, 48 h; in short: as §3
[21] = test system: Staphylococcus epidermidis; assay: Antibacterial activity against Staphylococcus epidermidis H 6966/08 after 24 hrs by broth microdilution method; type: functional; conditions: H 6966/08, 24 h; in short: as §2
[22] = test system: Mycobacterium tuberculosis; assay: Antimycobacterial activity against Mycobacterium tuberculosis H37Rv My 331/88 after 21 days; type: functional; conditions: H37Rv My 331/88, 504 h; in short: as §1
Pichia kudriavzevii [23] = assay: Antifungal activity against Candida krusei E28 after 48 hrs by broth microdilution method; type: functional; conditions: E28, 48 h; in short: as §3
Lichtheimia corymbifera [24] = assay: Antifungal activity against Absidia corymbifera 272 after 24 hrs by broth microdilution method; type: functional; conditions: Lichtheimia corymbifera, 272, 24 h; in short: as §3
Candida tropicalis = assay: Antifungal activity against Candida tropicalis 156 at 500 micromol/L after 24 to 48 hrs by broth microdilution method; type: functional, organism-based; in short: as §3
Nakaseomyces glabratus = assay: Antifungal activity against Candida glabrata 20/I at 500 micromol/L after 24 to 48 hrs by broth microdilution method; type: functional, organism-based; in short: as §3
[25] = test system: Mycobacterium tuberculosis; assay: Antimycobacterial activity against Mycobacterium tuberculosis H37Rv My 331/88 after 14 days; type: functional; conditions: H37Rv My 331/88, 336 h; in short: as §1
Mycobacterium kansasii [26] = assay: Antimycobacterial activity against Mycobacterium kansasii My 235/80 after 7 days; type: functional; conditions: My 235/80, 168 h; in short: as §1
[27] = test system: Trichophyton mentagrophytes; assay: Antifungal activity against Trichophyton mentagrophytes 445 after 72 hrs by broth microdilution method; type: functional; conditions: Trichophyton mentagrophytes, 445, 72 h; in short: as §4
Staphylococcus aureus [28] = assay: Antibacterial activity against methicillin-resistant Staphylococcus aureus H 5996/08 after 48 hrs by broth microdilution method; type: functional; conditions: H 5996/08, 48 h; in short: as §2
Staphylococcus aureus [29] = assay: Antibacterial activity against Staphylococcus aureus CCM 4516/08 after 24 hrs by broth microdilution method; type: functional; conditions: CCM 4516/08, 24 h; in short: as §2
Trichosporon asahii [30] = assay: Antifungal activity against Trichosporon asahii 1188 after 24 hrs by broth microdilution method; type: functional; conditions: Trichosporon asahii, 1188, 24 h; in short: as §3

CCOP(=O)(OCC)Oc1ccc(Cl)cc1C(=O)Nc1cccc(F)c1
32 µM: MIC (Mycobacterium kansasii [1]) | MIC (Mycobacterium avium [10]) | MIC (Mycobacterium avium [12]) | MIC (Mycobacterium kansasii [13]) | MIC (Mycobacterium kansasii [15]) | MIC (Mycobacterium kansasii [17])
16 µM: MIC (Mycobacterium kansasii [5]) | MIC (Mycobacterium kansasii [26])
17.2 µM: IC50 (HepG2)
62.5 µM: MIC50 [9] | MIC50 [27]
> 500 µM: MIC50 (Lichtheimia corymbifera [4]) | MIC50 (Aspergillus fumigatus [6]) | MIC80 (Pichia kudriavzevii [7]) | MIC80 (Trichosporon asahii [11]) | MIC80 (Candida albicans [18]) | MIC50 (Aspergillus fumigatus [19]) | MIC80 (Candida albicans [20]) | MIC80 (Pichia kudriavzevii [23]) | MIC50 (Lichtheimia corymbifera [24]) | MIC95 (Staphylococcus aureus [28]) | MIC80 (Trichosporon asahii [30])
250 µM: MIC95 [21]
inactive: Activity (Pseudomonas aeruginosa) | Activity (Enterococcus sp.) | Activity (Escherichia coli) | Activity (Klebsiella pneumoniae [14]) | Activity (Klebsiella pneumoniae [16]) | Activity (Candida tropicalis) | Activity (Nakaseomyces glabratus)
500 µM: MIC95 [2] | MIC95 (Staphylococcus aureus [3]) | MIC95 (Staphylococcus aureus [8])
125 µM: MIC95 (Staphylococcus aureus [29])
8 µM: MIC [22] | MIC [25]
